Common to all, as to assay type: functional
For one assay, the system named is BT-549. Put plainly: Growth inhibition of human BT549 cells after 48 hrs by Sulforhodamine B assay. Conditions: BT-549, 48 h. An outline of the steps: (§1)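 Five-concentration SRB assay using 10-fold or ½-log serial dilutions from a DMSO stock. Exposure is 48 h at 37 °C in 5% CO2 after 24 h preincubation. TCA fixation is followed by SRB staining and a reading at 515 nm. Percentage growth is computed from time-zero, control and treated absorbances. GI50 is the concentration where [(Ti−Tz)/(C−Tz)]×100 = 50, read from the plot against log concentration.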
Background: The SRB assay estimates cell density from bound dye.

The subject of the next assay is CAKI-1. Put plainly: Growth inhibition of human CAKI-1 cells after 48 hrs by Sulforhodamine B assay. Conditions: CAKI-1, 48 h. In short, it runs like this: as §1
In another assay the test system is OVCAR-8. Put plainly: Growth inhibition of human OVCAR8 cells after 48 hrs by Sulforhodamine B assay. Conditions: OVCAR-8, 48 h. In short, it runs like this:
(§2)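 Cells were preincubated 24 h at 37 °C, 5% CO2, and a time-zero plate was TCA-fixed. Five concentrations were made by serial dilution from a DMSO stock (400-fold the top concentration) and incubated 48 h. Adherent cells were fixed with 10% final TCA and suspension cells with 16%. Plates were stained with 0.4% SRB and read at 515 nm. GI50 is the concentration giving 50% reduction in net protein increase versus control.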

The subject of another assay is OVCAR-5. Put plainly: Growth inhibition of human OVCAR5 cells after 48 hrs by Sulforhodamine B assay. Conditions: OVCAR-5, 48 h. An outline of the steps: as §2
The next assay deals with MDA-MB-468. Put plainly: Growth inhibition of human MDA-MB-468 cells after 48 hrs by Sulforhodamine B assay. Conditions: MDA-MB-468, 48 h. An outline of the steps: as §2
Another assay has as its system HL-60(TB). The assay can be described thus: Growth inhibition of human HL-60(TB) cells after 48 hrs by Sulforhodamine B assay. Conditions: HL-60, 48 h. An outline of the steps: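 Suspension cells pre-incubated 24 h at 37 °C, 5% CO2 before drug addition, with a time-zero plate fixed then. DMSO stocks diluted in medium with gentamicin to five concentrations (10-fold or ½-log steps); 48 h exposure. Settled cells fixed with TCA (final 16%), stained with SRB, dye dissolved in 10 mM Tris base, read at 515 nm. GI50 solved from [(Ti−Tz)/(C−Tz)]×100 = 50.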

The test system of a further assay is SN12C. Put plainly: Growth inhibition of human SN12C cells after 48 hrs by Sulforhodamine B assay. An outline of the steps:
as §2

Another assay has as its system OVCAR-3. The assay can be described thus: Growth inhibition of human OVCAR3 cells after 48 hrs by Sulforhodamine B assay. Conditions: OVCAR-3, 48 h. In short, it runs like this:
as §2

A further assay concerns SNB-75. Put plainly: Growth inhibition of human SNB75 cells after 48 hrs by Sulforhodamine B assay. Conditions: SNB-75, 48 h. In short, it runs like this: as §2
Another assay deals with SK-MEL-5. The assay can be described thus: Growth inhibition of human SK-MEL-5 cells after 48 hrs by Sulforhodamine B assay. Conditions: SK-MEL-5, 48 h. An outline of the steps:
as §2

Another assay concerns MDA-MB-231. Put plainly: Growth inhibition of human MDA-MB-231 cells after 48 hrs by Sulforhodamine B assay. Conditions: MDA-MB-231, 48 h. An outline of the steps:
as §1

Another assay has as its system NCI-H460. Put plainly: Growth inhibition of human NCI-H460 cells after 48 hrs by Sulforhodamine B assay. Conditions: NCI-H460, 48 h. In short, it runs like this: as §2
For the next assay, the system named is SW-620. Put plainly: Growth inhibition of human SW620 cells after 48 hrs by Sulforhodamine B assay. Conditions: SW-620, 48 h. An outline of the steps:
as §2

A further assay has as its system IGROV-1. Put plainly: Growth inhibition of human IGROV1 cells after 48 hrs by Sulforhodamine B assay. Conditions: IGROV-1, 48 h. In short, it runs like this: as §1
In the next assay the test system is 786-0. The assay can be described thus: Growth inhibition of human 786-0 cells after 48 hrs by Sulforhodamine B assay. Conditions: 786-0, 48 h. In short, it runs like this:
as §1

Another assay relates to COLO 205. Put plainly: Growth inhibition of human COLO205 cells after 48 hrs by Sulforhodamine B assay. Conditions: COLO 205, 48 h. In short, it runs like this:
as §1

A further assay concerns A498. The assay can be described thus: Growth inhibition of human A498 cells after 48 hrs by Sulforhodamine B assay. Conditions: A498, 48 h. An outline of the steps: as §1
For another assay, the system named is HOP-62. The assay can be described thus: Growth inhibition of human HOP62 cells after 48 hrs by Sulforhodamine B assay. Conditions: HOP-62, 48 h. In short, it runs like this: as §1
For a further assay, the system named is UACC-62. The assay can be described thus: Growth inhibition of human UACC62 cells after 48 hrs by Sulforhodamine B assay. Conditions: UACC-62, 48 h. An outline of the steps:
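Five-concentration stage in the […]-cell-line panel, using 10-fold or ½-log serial dilutions made from a DMSO stock (400-fold). Cells were preincubated 24 h at 37 °C, then drug-exposed 48 h. A time-zero plate was fixed with TCA at dosing, adherent cells were fixed with cold TCA (10% final), and protein was stained with SRB, absorbance 515 nm. GI50 was where [(Ti−Tz)/(C−Tz)]×100 = 50, from the percent growth vs log concentration plot, expressed as log10 GI50.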

In another assay the test system is MOLT-4. Put plainly: Growth inhibition of human MOLT4 cells after 48 hrs by Sulforhodamine B assay. Conditions: MOLT-4, 48 h. An outline of the steps:
as §2

Molecules are shown by their SMILES.

The GI50 is the concentration at which growth is held to half of that of the control. A lower GI50 goes with more potent growth inhibition.

Turning to `COc1ccc(N2CCN(c3nc(-c4ccccn4)nc4sc5c(c34)CCCCCC5)CC2)cc1`, the GI50 is 6.92 µM with BT-549; 5.37 µM with CAKI-1; 5.25 µM in the assay with OVCAR-8; 51.3 µM in the assay with OVCAR-5; 4.07 µM in the assay with MDA-MB-468; 4.07 µM in the assay on HL-60(TB). Besides, the GI50 with SN12C is 6.03 µM; in the assay on OVCAR-3 it was 8.71 µM; in the assay with SNB-75, 26.3 µM; in the assay on SK-MEL-5, 2.82 µM; in the assay with MDA-MB-231 it was 50.1 µM; with NCI-H460, 4.68 µM. Moreover, the GI50 in the assay with SW-620 is 5.13 µM; in the assay on IGROV-1 it was 5.37 µM; in the assay on 786-0, 8.51 µM; in the assay with COLO 205, 5.62 µM; in the assay with A498 it was 3.31 µM; with HOP-62, 11.5 µM. In addition, the results for the GI50 in the assay on UACC-62 and with MOLT-4 were 6.92 µM and 3.24 µM, respectively.
Consider `CN1CCN(c2nc(-c3ccncc3)nc3sc4c(c23)CCCCCC4)CC1`, for which the GI50 with BT-549 is 6.31 µM; in the assay with CAKI-1, 3.47 µM; in the assay with OVCAR-8 it was 12.3 µM; in the assay with OVCAR-5, 10.7 µM; in the assay on MDA-MB-468, 5.25 µM; in the assay with HL-60(TB), 12.6 µM. The GI50 in the assay with SN12C was 5.62 µM; in the assay on OVCAR-3 it was 13.5 µM; in the assay on SNB-75, 1.38 µM; with SK-MEL-5 it was 7.94 µM; in the assay on MDA-MB-231, 4.27 µM; in the assay with NCI-H460 it was 13.5 µM. Besides, the GI50 with SW-620 was 12 µM; in the assay with IGROV-1 it was 8.13 µM; in the assay on 786-0, 4.79 µM; with COLO 205, 4.9 µM; in the assay with A498, 1.05 µM; in the assay with HOP-62 it was 6.46 µM. Further, the GI50 in the assay on UACC-62 is 11 µM; in the assay on MOLT-4, 3.8 µM.
In the case of `c1ccc(-c2nc(N3CCOCC3)c3c4c(sc3n2)CCCCCC4)nc1`, the GI50 in the assay with BT-549 was 4.37 µM; in the assay with CAKI-1 it was 2.29 µM; with OVCAR-8, 5.13 µM; with OVCAR-5, 10.2 µM; in the assay with MDA-MB-468, 4.17 µM; with HL-60(TB) it was 4.47 µM. For the same molecule, the GI50 with SN12C was 5.01 µM; in the assay with OVCAR-3 it was 4.57 µM; with SNB-75, 7.08 µM; in the assay with SK-MEL-5, 2 µM; in the assay with MDA-MB-231, 7.41 µM; in the assay on NCI-H460 it was 5.89 µM. For the same molecule, the GI50 with SW-620 is 8.91 µM; in the assay with IGROV-1, 3.16 µM; in the assay on 786-0, 11.7 µM; in the assay with COLO 205, 9.33 µM; in the assay on A498, 1.66 µM; with HOP-62 it was 9.55 µM. Moreover, the figures for the GI50 with UACC-62 and with MOLT-4 were 3.47 µM and 3.8 µM, respectively.
`O=c1[nH]c(-c2ccncc2)nc2sc3c(c12)CCCCCC3`: the GI50 in the assay on BT-549, in the assay with CAKI-1, in the assay with OVCAR-8, with OVCAR-5, with MDA-MB-468 and with HL-60(TB) was greater than 100 µM throughout. Besides, the GI50 in the assay with SN12C was greater than 100 µM; in the assay on OVCAR-3, greater than 100 µM; with SNB-75, 2.69 µM; in the assay on SK-MEL-5, greater than 100 µM; with MDA-MB-231, greater than 100 µM; with NCI-H460, greater than 100 µM. Moreover, the GI50 in the assay on SW-620, in the assay on IGROV-1, in the assay on 786-0, in the assay on COLO 205, with A498 and with HOP-62 was greater than 100 µM in each case. Moreover, the GI50 in the assay with UACC-62 and with MOLT-4 was greater than 100 µM each time.

These data come from ChEMBL document CHEMBL2375304, “Synthesis and anticancer activity of novel 2-pyridyl hexahyrocyclooctathieno[2,3-d]pyrimidine derivatives” (2013).
